# Laboratory results from ChEMBL document CHEMBL4689842, “EUbOPEN Chemogenomics Library wave 1” (2021).
# System: HEK-293T
# Assay: Multiplex assay against HEK293T;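 on Population Tubulin-Different-Phenotype (%): share of the cells with healthy nuclei that show this phenotype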
# Type: toxicity, cell-based
# Settings: human
# Method in brief: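 With compound added, live cells were imaged on a CQ1 microscope at 37°C and 5% CO2; staining with Hoechst33342, BioTracker Green Microtubule Cytoskeleton Dye, MitoTracker Red and Annexin V Alexa Fluor 680 had been done at seeding. The CellPathfinder machine-learning gating scheme split cells into Hoechst high-intensity objects or normal cells, normal cells into healthy, pyknosed or fragmented nuclei, and pyknosed cells into mitotic or apoptotic. The tubulin, mitochondrial-mass and membrane-permeability phenotypes are per cents of healthy-nucleus cells.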
# [1] = 12 h, 1 µM, compound concentration 1 uM, replicate 1
# [2] = 12 h, 1 µM, compound concentration 1 uM, replicate 2
# [3] = 12 h, 10 µM, compound concentration 10 uM, replicate 1
# [4] = 12 h, 10 µM, compound concentration 10 uM, replicate 2
# [5] = 24 h, 1 µM, compound concentration 1 uM, replicate 1
# [6] = 24 h, 1 µM, compound concentration 1 uM, replicate 2
# [7] = 24 h, 10 µM, compound concentration 10 uM, replicate 1
# [8] = 24 h, 10 µM, compound concentration 10 uM, replicate 2
# [9] = 48 h, 1 µM, compound concentration 1 uM, replicate 1
# [10] = 48 h, 1 µM, compound concentration 1 uM, replicate 2
# [11] = 48 h, 10 µM, compound concentration 10 uM, replicate 1
# [12] = 48 h, 10 µM, compound concentration 10 uM, replicate 2
smiles,measurement,setting,value
Cc1csc2c(N[C@@H](C)CN3CCN(S(=O)(=O)c4ccc(Cl)c(Cl)c4)CC3)ncnc12,Population Apoptotic (%),[1],58%
same,Population Fragmented Nuclei (%),[1],12%
same,Population Healthy Nuclei (%),[1],16%
same,Population Hoechst High Intensity Objects (%),[1],19%
same,Population Membrane Permeable-Phenotype (%),[1],6%
same,Population Mitochondria Different-Phenotype (%),[1],96%
same,Population Mitotic Cells (%),[1],41%
same,Population Normal (%),[1],80%
same,Population Pyknosed Nuclei (%),[1],71%
same,Population Tubulin-Different-Phenotype (%),[1],93%
same,Total Cell Count,[1],223
same,Population Apoptotic (%),[2],27%
same,Population Fragmented Nuclei (%),[2],5%
same,Population Healthy Nuclei (%),[2],29%
same,Population Hoechst High Intensity Objects (%),[2],13%
same,Population Membrane Permeable-Phenotype (%),[2],14%
same,Population Mitochondria Different-Phenotype (%),[2],47%
same,Population Mitotic Cells (%),[2],72%
same,Population Normal (%),[2],86%
same,Population Pyknosed Nuclei (%),[2],64%
same,Population Tubulin-Different-Phenotype (%),[2],64%
same,Total Cell Count,[2],135
same,Population Apoptotic (%),[3],79%
same,Population Fragmented Nuclei (%),[3],9%
same,Population Healthy Nuclei (%),[3],5%
same,Population Hoechst High Intensity Objects (%),[3],11%
same,Population Membrane Permeable-Phenotype (%),[3],20%
same,Population Mitochondria Different-Phenotype (%),[3],90%
same,Population Mitotic Cells (%),[3],20%
same,Population Normal (%),[3],88%
same,Population Pyknosed Nuclei (%),[3],84%
same,Population Tubulin-Different-Phenotype (%),[3],80%
same,Total Cell Count,[3],197
same,Population Apoptotic (%),[4],80%
same,Population Fragmented Nuclei (%),[4],5%
same,Population Healthy Nuclei (%),[4],11%
same,Population Hoechst High Intensity Objects (%),[4],8%
same,Population Membrane Permeable-Phenotype (%),[4],9%
same,Population Mitotic Cells (%),[4],19%
same,Population Normal (%),[4],91%
same,Population Pyknosed Nuclei (%),[4],83%
same,Population Tubulin-Different-Phenotype (%),[4],68%
same,Total Cell Count,[4],206
same,Population Apoptotic (%),[5],57%
same,Population Fragmented Nuclei (%),[5],16%
same,Population Healthy Nuclei (%),[5],21%
same,Population Hoechst High Intensity Objects (%),[5],18%
same,Population Membrane Permeable-Phenotype (%),[5],4%
same,Population Mitochondria Different-Phenotype (%),[5],93%
same,Population Mitotic Cells (%),[5],42%
same,Population Normal (%),[5],81%
same,Population Pyknosed Nuclei (%),[5],62%
same,Population Tubulin-Different-Phenotype (%),[5],90%
same,Total Cell Count,[5],244
same,Population Apoptotic (%),[6],35%
same,Population Fragmented Nuclei (%),[6],10%
same,Population Healthy Nuclei (%),[6],28%
same,Population Hoechst High Intensity Objects (%),[6],7%
same,Population Membrane Permeable-Phenotype (%),[6],8%
same,Population Mitochondria Different-Phenotype (%),[6],44%
same,Population Mitotic Cells (%),[6],64%
same,Population Normal (%),[6],92%
same,Population Pyknosed Nuclei (%),[6],61%
same,Population Tubulin-Different-Phenotype (%),[6],88%
same,Total Cell Count,[6],131
same,Population Apoptotic (%),[7],85%
same,Population Fragmented Nuclei (%),[7],12%
same,Population Healthy Nuclei (%),[7],6%
same,Population Hoechst High Intensity Objects (%),[7],16%
same,Population Membrane Permeable-Phenotype (%),[7],27%
same,Population Mitochondria Different-Phenotype (%),[7],90%
same,Population Mitotic Cells (%),[7],14%
same,Population Normal (%),[7],83%
same,Population Pyknosed Nuclei (%),[7],80%
same,Population Tubulin-Different-Phenotype (%),[7],63%
same,Total Cell Count,[7],208
same,Population Apoptotic (%),[8],88%
same,Population Fragmented Nuclei (%),[8],5%
same,Population Healthy Nuclei (%),[8],7%
same,Population Hoechst High Intensity Objects (%),[8],9%
same,Population Membrane Permeable-Phenotype (%),[8],0%
same,Population Mitochondria Different-Phenotype (%),[8],85%
same,Population Mitotic Cells (%),[8],11%
same,Population Normal (%),[8],91%
same,Population Pyknosed Nuclei (%),[8],86%
same,Population Tubulin-Different-Phenotype (%),[8],71%
same,Total Cell Count,[8],200
same,Population Apoptotic (%),[9],59%
same,Population Fragmented Nuclei (%),[9],16%
same,Population Healthy Nuclei (%),[9],38%
same,Population Hoechst High Intensity Objects (%),[9],17%
same,Population Membrane Permeable-Phenotype (%),[9],5%
same,Population Mitochondria Different-Phenotype (%),[9],80%
same,Population Mitotic Cells (%),[9],40%
same,Population Normal (%),[9],82%
same,Population Pyknosed Nuclei (%),[9],45%
same,Population Tubulin-Different-Phenotype (%),[9],85%
same,Total Cell Count,[9],240
same,Population Apoptotic (%),[10],29%
same,Population Fragmented Nuclei (%),[10],10%
same,Population Healthy Nuclei (%),[10],47%
same,Population Hoechst High Intensity Objects (%),[10],8%
same,Population Membrane Permeable-Phenotype (%),[10],17%
same,Population Mitochondria Different-Phenotype (%),[10],44%
same,Population Mitotic Cells (%),[10],70%
same,Population Normal (%),[10],91%
same,Population Pyknosed Nuclei (%),[10],42%
same,Population Tubulin-Different-Phenotype (%),[10],89%
same,Total Cell Count,[10],159
same,Population Apoptotic (%),[11],47%
same,Population Fragmented Nuclei (%),[11],23%
same,Population Healthy Nuclei (%),[11],4%
same,Population Hoechst High Intensity Objects (%),[11],17%
same,Population Membrane Permeable-Phenotype (%),[11],25%
same,Population Mitochondria Different-Phenotype (%),[11],62%
same,Population Mitotic Cells (%),[11],52%
same,Population Normal (%),[11],82%
same,Population Pyknosed Nuclei (%),[11],72%
same,Population Tubulin-Different-Phenotype (%),[11],87%
same,Total Cell Count,[11],229
same,Population Apoptotic (%),[12],74%
same,Population Fragmented Nuclei (%),[12],4%
same,Population Healthy Nuclei (%),[12],21%
same,Population Hoechst High Intensity Objects (%),[12],13%
same,Population Membrane Permeable-Phenotype (%),[12],8%
same,Population Mitochondria Different-Phenotype (%),[12],78%
same,Population Mitotic Cells (%),[12],25%
same,Population Normal (%),[12],86%
same,Population Pyknosed Nuclei (%),[12],73%
same,Population Tubulin-Different-Phenotype (%),[12],67%
same,Total Cell Count,[12],199
